According to BindingDB's records for doi:10.1021/jm00014a008 (Sterling Winthrop Research, 1995):

Target: Sodium channel protein type 5 subunit alpha (Homo sapiens, UniProt Q14524)
Assay: Blockade of Na+ current in frog oocytes expressing human cardiac sodium channel (HH1)
Outline: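 HH1 transcripts injected into Xenopus laevis oocytes, incubated at room temperature 24–72 h. Two-microelectrode voltage clamp (3 M KCl electrodes), bath NaCl 140, KCl 2, CaCl2 1.8, MgCl2 1, HEPES 5 mM, pH 7.5, 21–23 °C. Holding −100 mV; peak current at the I–V maximum measured before and after test agent; IC50 in μM.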

Chain of Sodium channel protein type 5 subunit alpha (Q14524 whole entry): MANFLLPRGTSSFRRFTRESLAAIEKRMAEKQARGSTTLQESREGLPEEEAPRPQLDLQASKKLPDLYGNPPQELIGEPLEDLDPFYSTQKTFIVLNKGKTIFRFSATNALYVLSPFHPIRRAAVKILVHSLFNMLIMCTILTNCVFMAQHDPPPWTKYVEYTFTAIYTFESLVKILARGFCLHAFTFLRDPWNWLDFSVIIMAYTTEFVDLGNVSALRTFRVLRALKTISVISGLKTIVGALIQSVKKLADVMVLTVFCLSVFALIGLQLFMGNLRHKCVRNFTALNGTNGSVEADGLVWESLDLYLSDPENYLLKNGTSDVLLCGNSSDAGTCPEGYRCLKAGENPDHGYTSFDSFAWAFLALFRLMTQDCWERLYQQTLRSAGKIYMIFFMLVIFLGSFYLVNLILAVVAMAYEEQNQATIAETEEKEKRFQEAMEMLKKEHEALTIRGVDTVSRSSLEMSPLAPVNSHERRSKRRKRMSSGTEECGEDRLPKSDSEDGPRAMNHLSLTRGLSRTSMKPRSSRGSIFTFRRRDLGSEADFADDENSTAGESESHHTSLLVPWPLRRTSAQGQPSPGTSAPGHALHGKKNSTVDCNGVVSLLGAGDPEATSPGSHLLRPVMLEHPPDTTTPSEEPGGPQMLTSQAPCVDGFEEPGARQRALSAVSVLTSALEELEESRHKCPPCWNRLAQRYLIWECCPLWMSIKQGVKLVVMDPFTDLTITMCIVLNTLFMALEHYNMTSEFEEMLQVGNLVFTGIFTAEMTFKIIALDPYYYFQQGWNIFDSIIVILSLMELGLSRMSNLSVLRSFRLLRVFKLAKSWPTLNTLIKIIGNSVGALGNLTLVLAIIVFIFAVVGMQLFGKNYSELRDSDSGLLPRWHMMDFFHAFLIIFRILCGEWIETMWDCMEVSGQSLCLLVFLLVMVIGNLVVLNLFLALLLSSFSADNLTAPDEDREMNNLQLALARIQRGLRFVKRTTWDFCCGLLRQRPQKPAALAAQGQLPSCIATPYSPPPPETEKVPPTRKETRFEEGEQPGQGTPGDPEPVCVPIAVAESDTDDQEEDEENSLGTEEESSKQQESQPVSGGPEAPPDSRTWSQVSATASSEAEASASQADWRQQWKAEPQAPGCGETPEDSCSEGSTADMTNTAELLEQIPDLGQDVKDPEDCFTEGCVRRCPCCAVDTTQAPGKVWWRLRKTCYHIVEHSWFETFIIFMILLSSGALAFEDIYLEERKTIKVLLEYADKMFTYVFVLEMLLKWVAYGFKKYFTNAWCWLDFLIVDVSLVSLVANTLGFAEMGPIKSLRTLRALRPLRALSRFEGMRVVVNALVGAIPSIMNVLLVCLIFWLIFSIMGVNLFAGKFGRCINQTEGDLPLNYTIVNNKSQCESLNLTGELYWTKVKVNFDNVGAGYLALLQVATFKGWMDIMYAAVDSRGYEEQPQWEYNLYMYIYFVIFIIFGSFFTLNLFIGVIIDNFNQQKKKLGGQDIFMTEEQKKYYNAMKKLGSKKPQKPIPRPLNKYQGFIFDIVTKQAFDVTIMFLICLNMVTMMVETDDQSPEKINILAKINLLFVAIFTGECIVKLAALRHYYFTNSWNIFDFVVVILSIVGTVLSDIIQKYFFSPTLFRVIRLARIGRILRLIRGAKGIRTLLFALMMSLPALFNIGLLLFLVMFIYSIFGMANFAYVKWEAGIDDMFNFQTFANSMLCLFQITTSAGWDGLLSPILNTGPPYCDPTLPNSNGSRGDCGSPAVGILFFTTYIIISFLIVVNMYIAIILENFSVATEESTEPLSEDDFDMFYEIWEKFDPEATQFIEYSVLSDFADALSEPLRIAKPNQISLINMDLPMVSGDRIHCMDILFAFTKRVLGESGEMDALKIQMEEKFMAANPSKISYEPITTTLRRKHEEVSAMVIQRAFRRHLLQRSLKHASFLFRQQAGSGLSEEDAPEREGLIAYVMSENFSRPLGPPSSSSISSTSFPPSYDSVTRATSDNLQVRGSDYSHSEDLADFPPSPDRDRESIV

CSc1ccc([C@H]2N=C(OCc3ccc(NS(C)(=O)=O)cc3)N(C)Cc3ccccc32)cc1
IC50: > 30 µM
